Drawing on ChEMBL document CHEMBL1143736, “Synthesis and antimycobacterial activity of 4-(5-substituted-1,3,4-oxadiazol-2-yl)pyridines” (Bioorg Med Chem, 2007), this text covers MIC, IC50 and viability for 16 compounds.

pIC50: −log10 of the molar value. In brackets after ≈: the same amount, converted by molar mass. Some results are limits rather than exact numbers.

For data set [1], the system named is Mycobacterium tuberculosis. The experiment in a line: Antimycobacterial activity against drug-sensitive Mycobacterium tuberculosis CIBIN 650 isolates. It counts as functional. The procedure, abridged:
(§1)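 Modified microplate Alamar Blue assay (MABA). Inoculum came from a log-phase culture matched to McFarland 1, diluted 1:50 in Middlebrook 7H9 to 6 × 10^6 CFU/mL, and prepared just before inoculation.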

The subject of data set [2] is Mycobacterium tuberculosis. The experiment in a line: Antimycobacterial activity against drug-sensitive Mycobacterium tuberculosis CIBIN 687 isolates. The class given is functional. The procedure, abridged:
as §1

Data set [3] relates to Mycobacterium tuberculosis. Description: Antimycobacterial activity against Mycobacterium tuberculosis H37Rv. The class given is functional. The procedure, abridged:
as §1

A further data set concerns Vero. Description: Cytotoxicity against Vero cells. The class given is cell-based. Particulars: Chlorocebus sabaeus. Summed up:
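Vero cells in DMEM with 10% FBS (1.5 × 10^5 cells/mL) grown 24 h at 36.5 °C, 5% CO2; medium renewed, compounds (DMSO stocks) added in triplicate at 100–0.390 µg/mL by two-fold serial dilution, 24 h. Cells trypsinized, trypan blue stained, 100 counted for % dead, corrected against untreated controls (2.5% DMSO); IC50 by probit; three independent experiments, mean ± SE.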

The nature of data set [4]: Toxicity against adherent human PBMC. It counts as cell-based. Summed up: (§2)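 PBMC from one healthy volunteer, isolated at room temperature, in RPMI 1640 + 10% FBS at 1 × 10^6 cells/mL; compounds tested in quintuplicate, 24 h. Non-adherent cells taken with supernatant, adherent cells recovered with trypsin–EDTA, each fraction pelleted (600g, 5 min) and read separately; IC50 per fraction.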

The nature of data set [5]: Toxicity against non-adherent human PBMC. The class given is cell-based. The procedure, abridged: as §2
For another data set, the system named is PBMC. The experiment in a line: Survival of adherent human PBMC at 100 ug/mL. It counts as functional. The following applies: read-out: Survival. Summed up:
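PBMC came from one healthy volunteer, isolated at room temperature, and were plated at 1 × 10^6 cells/mL in RPMI 1640 + 10% FBS. Compound was added in quintuplicate and incubated 24 h. Both fractions were pelleted at 600g for 5 min.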

As a reminder, the MIC is the smallest concentration in the dilution series that meets the test's criterion for growth inhibition. Broadly, the pIC50 is the IC50 on a negative log10 scale, so that one unit is a factor of ten. Low values mean a high IC50, high ones a low IC50. One may read the IC50 as the midpoint of a concentration-inhibition curve. A low value points to greater potency in that assay.

Regarding `Cc1nnc(-c2ccncc2)o1`, the values for the MIC in data set [1], in data set [2] and in data set [3] were 49.7 µM (≈ 8.01 µg/mL), 6.21 µM (≈ 1 µg/mL) and 49.7 µM (≈ 8.01 µg/mL), respectively.

As for `ClCc1nnc(-c2ccncc2)o1`, the MIC in data set [1], in data set [2] and in data set [3] was 41 µM (≈ 8.03 µg/mL) throughout. The pIC50 in the data set on Vero was 4.19.

As to `CCCCCCCCCCCCCCCc1nnc(-c2ccncc2)o1`, the values for the MIC in data set [1], in data set [2] and in data set [3] were 0.09 µM (≈ 0.0322 µg/mL), 0.7 µM (≈ 0.25 µg/mL) and 0.35 µM (≈ 0.125 µg/mL), respectively. This compound had a pIC50 in the data set on Vero of 4.02. In addition, the IC50 in data set [4] was 125 µg/mL (≈ 350 µM); in data set [5], 15.8 µg/mL (≈ 44.3 µM).

On to `c1cc(-c2nnc(-c3ccncc3)o2)ccn1`, for which the MIC in data set [1] amounted to 8.93 µM (≈ 2 µg/mL); in data set [2], 4.46 µM (≈ 1 µg/mL); in data set [3] it was 8.93 µM (≈ 2 µg/mL). The compound also gave a pIC50 with Vero of 4.03.

`CCCCCCCCCCCCCCCCCc1nnc(-c2ccncc2)o1`: the MIC came out at 0.16 µM (≈ 0.0617 µg/mL) in data set [1], 0.65 µM (≈ 0.251 µg/mL) in data set [2] and 0.65 µM (≈ 0.251 µg/mL) in data set [3]. In the data set with Vero, the pIC50 was 4.06. Moreover, the figures for the IC50 in data set [4] and in data set [5] were 312 µg/mL (≈ 810 µM) and 45.4 µg/mL (≈ 118 µM), respectively.

Regarding `O=[N+]([O-])c1ccc(-c2nnc(-c3ccncc3)o2)cc1`, the MIC in data set [1], in data set [2] and in data set [3] was 29.9 µM (≈ 8.01 µg/mL) in each case.

Take `O=[N+]([O-])c1cc(-c2nnc(-c3ccncc3)o2)cc([N+](=O)[O-])c1`: the MIC in data set [1] was determined as 25.5 µM (≈ 8 µg/mL); in data set [2], 6.39 µM (≈ 2 µg/mL); in data set [3] it was 25.5 µM (≈ 8 µg/mL). The pIC50 in the data set with Vero was 4.11.

Consider `CN(C)c1ccc(-c2nnc(-c3ccncc3)o2)cc1`, for which the MIC in data set [1] turned out to be 30 µM (≈ 8 µg/mL); in data set [2] it was 3.76 µM (≈ 1 µg/mL); in data set [3], 3.76 µM (≈ 1 µg/mL). The same compound gave a pIC50 in the data set with Vero of 4.30.

Consider `FC(F)(F)c1nnc(-c2ccncc2)o1`, for which the MIC in data set [1], in data set [2] and in data set [3] was 37.2 µM (≈ 8.01 µg/mL) throughout.

Turning to `O=[N+]([O-])c1ccccc1-c1nnc(-c2ccncc2)o1`, the MIC in data set [1] worked out at 7.46 µM (≈ 2 µg/mL); in data set [2], 3.73 µM (≈ 1 µg/mL); in data set [3] it was 7.46 µM (≈ 2 µg/mL). The compound also showed a pIC50 in the data set with Vero of 4.49.

Consider `COc1cc(-c2nnc(-c3ccncc3)o2)cc(OC)c1OC`, for which the MIC in data set [1] turned out to be 7.06 µM (≈ 2.21 µg/mL); in data set [2], 3.53 µM (≈ 1.11 µg/mL); in data set [3], 14.1 µM (≈ 4.42 µg/mL). The same compound showed a pIC50 in the data set on Vero of 3.60.

Regarding `c1ccc(-c2nnc(-c3ccncc3)o2)cc1`, the MIC worked out at 8.97 µM (≈ 2 µg/mL) in data set [1], 4.48 µM (≈ 1 µg/mL) in data set [2] and 8.97 µM (≈ 2 µg/mL) in data set [3]. The compound also gave a pIC50 in the data set on Vero of 4.17.

In the case of `CN[C@@H]1[C@H](O[C@H]2[C@H](O[C@H]3[C@H](O)[C@@H](O)[C@H](N=C(N)N)[C@@H](O)[C@@H]3N=C(N)N)O[C@@H](C)[C@]2(O)C=O)O[C@@H](CO)[C@H](O)[C@H]1O` (stereo in doubt) [STREPTOMYCIN], the MIC in data set [1] amounted to 0.1 µM (≈ 0.0582 µg/mL); in data set [3], 0.86 µM (≈ 0.5 µg/mL). Also, in the data set with Vero, the pIC50 was below 4.00.

Take `CC[C@@H](CO)NCCN[C@@H](CC)CO` [ETHAMBUTOL]: the pIC50 in the data set with Vero is below 4.00. The same compound displayed an MIC in data set [3] of 9.8 µM (≈ 2 µg/mL).

As for `NNC(=O)c1ccncc1` [ISONIAZID], the values for the MIC in data set [1], in data set [2] and in data set [3] were 0.91 µM (≈ 0.125 µg/mL), 0.91 µM (≈ 0.125 µg/mL) and 0.44 µM (≈ 0.0603 µg/mL), respectively. This compound gave a pIC50 in the data set with Vero of 4.40. Further, the viability at 100 µg/mL with PBMC is above 95%. In addition, the IC50 in data set [4] is above 100 µg/mL; in data set [5], 87.1 µg/mL (≈ 635 µM).

In the case of `CO[C@H]1/C=C/O[C@@]2(C)Oc3c(C)c(O)c4c(O)c(c(/C=N/N5CCN(C)CC5)c(O)c4c3C2=O)NC(=O)/C(C)=C\C=C\[C@H](C)[C@H](O)[C@@H](C)[C@@H](O)[C@@H](C)[C@H](OC(C)=O)[C@@H]1C` [RIFAMPIN], the pIC50 in the data set on Vero was below 4.00. The same compound displayed an MIC in data set [3] of 0.07 µM (≈ 0.0576 µg/mL).
